Bioassay records: PubChem, several laboratories
Shown are actives, neighbours in structure and some others; about 2.3% of the full set was active somewhere.
CRFR2-BP ag – agonists of human CRF-binding protein/CRF-R2 receptor complex; AID 588473; activation, % at 13.2 µM; HEK293 CRF-R2/CRF-BP, calcium dye fluorescence (FLIPR); percent of saturating CRF peptide response; 0.46% of 350,000 active;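 active = activation of at least 50%, plus an integration ratio under a set limit after plate pattern correction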
Rpn11 inh – Rpn11 (human) deubiquitinase inhibition | human 26S proteasome, Ub4-pepOG fluorescence polarization; 20S core pre-blocked with epoxomicin | calls only at 20 µM | 0.59% of 360,000 active | AID 588493;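 active = inhibition at 20 µM, scaled to each plate's controls, above about 33%, limit read from the data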
TPT1 inhibitor – blocks Candida albicans tRNA 2'-phosphotransferase; recombinant caTPT1, FP RNA substrate dephosphorylation; inhibition, % at 5 µM; 0.81% of 300,000 active; AID 1962;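 active = inhibition above the mean of all tested compounds plus 3 SD, set per screening campaign, cut at about 24% in these data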
CSN deneddyl inh – blocks human CSN-mediated cullin deneddylation. AID 651999. Purified CSN, SCF-Nedd8-OG deneddylation, fluorescence polarization. Q92905. 0.38% of 360,000 active. inhibition, % at 12.5 µM;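 active = pattern-corrected inhibition above about 35%, with an unprinted fluorescence ratio check between 0.5 and 1.5, limit read from the data, passing the limit was not always enough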
Target sequence (Q92905 whole entry, looked up, one chain of several): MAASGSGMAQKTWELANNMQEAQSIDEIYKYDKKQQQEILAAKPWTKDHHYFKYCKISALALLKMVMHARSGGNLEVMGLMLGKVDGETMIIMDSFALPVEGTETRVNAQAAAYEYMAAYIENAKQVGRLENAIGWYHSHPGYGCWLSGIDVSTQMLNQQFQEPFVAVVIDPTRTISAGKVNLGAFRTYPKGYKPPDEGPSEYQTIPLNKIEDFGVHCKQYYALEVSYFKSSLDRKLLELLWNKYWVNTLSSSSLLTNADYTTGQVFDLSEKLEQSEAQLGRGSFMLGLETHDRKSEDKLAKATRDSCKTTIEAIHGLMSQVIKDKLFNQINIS
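Assay system: HEK293T-derived human Csn5 enzyme; quantity: 0.24 nM enzyme; medium: Tris/NaCl/DTT buffer, pH 7.5; also added: substrate SCFSkp2-Nedd8OG, 10 nM; doses: 12.5 µM compound; schedule: 90 min reaction at room temperature; signal: FP; read-out: % inhibition of substrate cleavage by Csn5; benchmarks: substrate-only high control, full reaction low control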
CRFR2-BP antag – CRF-BP/CRF-R2 complex antagonism | HEK293 CRF-R2/CRF-BP, CRF-induced calcium fluorescence | inhibition, % at 11.8 µM | 0.59% of 350,000 active;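 active = inhibition of the ligand-induced calcium signal above about 50% at the single tested concentration, limit read from the data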
HNF4A DNA FP – change in binding of human HNF4 alpha to DNA; P41235; HNF4a-FITC DNA binding, fluorescence polarization, 1 h; activity change, % at 10 µM; 0.3% of 360,000 active; in the data active = activity change above about 30%, passing the limit was not always enough
TPT1 inh confirm – confirmation of Candida albicans TPT1 inhibitors; shares compounds with TPT1 inhibitor; recombinant caTPT1, fluorescence polarization, RNase T1 coupled; inhibition, % at 5 µM; 74% of 2,400 active; AID 2149;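 active = inhibition above the primary screen limit, the mean inhibition of all tested compounds plus 3 SD, cut at about 25% in these data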
RNase T1 inh – counter-screen for TPT1 inhibitors: inhibitors of Aspergillus oryzae RNase T1; shares compounds with TPT1 inhibitor; RNase T1 cleavage, fluorescence polarization, 1536-well; inhibition, % at 5 µM; 83% of 2,400 active; AID 2153;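 active = inhibition above the solvent-only control well mean plus 3 SD, limit set per screening run, cut at about 23% in these data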;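 also: inhibitors block cleavage so intact labeled substrate keeps polarization high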
Target sequence (P00651 whole entry, looked up): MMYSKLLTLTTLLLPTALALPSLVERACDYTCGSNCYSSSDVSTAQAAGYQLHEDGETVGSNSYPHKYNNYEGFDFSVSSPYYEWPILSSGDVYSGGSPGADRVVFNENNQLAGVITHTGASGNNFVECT
Hits are given with their value; – = inactive; · = no result shown.

SMILES | CRFR2-BP ag | Rpn11 inh | TPT1 inhibitor | CSN deneddyl inh | CRFR2-BP antag | HNF4A DNA FP | TPT1 inh confirm | RNase T1 inh
O=C(N/N=C/c1c(O)n(Cc2ccccc2)c(=O)c2ccccc12)c1cccnc1 | 64 | · | 106 | – | – | 42 | 117 | 120
CCN(CC)c1ccc2c(c1)OC(N)=C(C#N)C2c1cccnc1 (stereo unspecified) | 181 | · | 71 | – | – | – | 57 | 64
COCc1c(C(=O)OCC(=O)N2c3ccccc3CC2C)oc2ccccc12 (stereo unspecified) | – | – | – | – | – | – | · | ·
Cc1ccc(C(=O)COC(=O)c2ccc3c(c2)C(=O)N(c2cccc4ncccc24)C3=O)cc1 | – | – | – | – | – | – | · | ·
CCOC(=O)C1(CC2CCCCO2)CCN(C(=O)Nc2ccc3c(c2)OCO3)CC1 (stereo unspecified) | – | – | 38 | – | – | – | – | –
N#Cc1c(N)sc2c1CCN(CCc1ccccc1)C2 | – | · | 75 | – | – | – | 71 | 82
C/C(=N\Nc1nc(-c2ccccc2O)nc2ccccc12)c1ccccc1 | – | – | – | – | – | – | · | ·
CCCCC(=O)Nc1ccc(C(=O)Nc2ccc(OC)cc2[N+](=O)[O-])cc1 | 116.9 | · | 27.4 | – | – | – | 53.5 | 62.8
CC1=C/C(=C\C=C(C#N)C#N)N(C)c2ccccc21 | – | · | 34 | – | – | 71 | 33 | 43
CC(C)OC(=O)c1ccc(NC(=O)Cn2c(-c3nonc3N)nc3ccccc32)cc1 | – | – | – | – | – | – | · | ·
COc1ccccc1NC(=O)Nc1ccnn1Cc1cccs1 | – | – | – | – | – | – | · | ·
Cc1nn(-c2ccccc2)c(N2CCCC2)c1/C=C1\N=C(c2ccc(OC(C)C)cc2)OC1=O | – | · | 43.3 | – | – | – | 72.6 | 81.4
O=C(Oc1coc(CSc2ncccn2)cc1=O)c1ccccc1[N+](=O)[O-] | – | – | 46.3 | – | – | – | – | –
CN1CCc2c(sc3c2C(=O)NC(c2ccc(-c4ccc(Cl)cc4)o2)N3)C1 (stereo unspecified) | – | · | 91 | – | – | – | 86 | 96
O=C(Cn1c(Cc2ccccc2)nc2ccccc21)NCc1ccc2c(c1)OCO2 | – | – | 61.0 | – | – | – | – | –
O=C1CNC(=O)/C(=C\c2ccccc2)N1 | – | – | – | – | – | – | · | ·
O=[N+]([O-])c1ccc(NN=Cc2ccc(O)cc2)nc1 | – | – | · | – | – | – | · | ·
O=C(C(Cc1ccccc1)N1C(=O)C2C3CCC(C3)C2C1=O)N1CCCCC1 (stereo unspecified) | – | – | – | – | – | – | · | ·
O=C(CCN1C(=O)/C(=C/c2cccc(Br)c2)SC1=S)NNC(=O)c1cccnc1 | – | – | – | – | – | – | · | ·
CCCNC(=O)c1cc(C2CCCCN2C(=O)OCC(C)C)on1 (stereo unspecified) | · | – | · | – | · | – | · | ·
O=C(O)c1ccc(-c2ccc(/C=c3/sc4nc5ccccc5n4c3=O)o2)cc1Cl | 118.0 | · | 49.3 | 106.7 | – | 57.0 | 119.6 | 121.9
O=C(Nc1c(C(=O)N2CCOCC2)cnn1-c1ccccc1)c1ccccc1F | – | – | – | – | – | – | · | ·
CCC(C)Nc1nc(-c2c[nH]c3ccccc23)cs1 (stereo unspecified) | – | – | 25 | – | – | – | – | 33
Cc1ccc(N=Cc2sc(O)c3ccccc23)c(C)c1 | – | · | 117 | – | – | – | 80 | 94
CNC(=S)NCCC(c1ccccc1)c1ccccc1 | – | – | – | – | – | – | · | ·
N#CC(c1ccc(Cl)nn1)c1ccccc1Cl (stereo unspecified) | – | – | – | – | – | – | · | ·
CC(=O)Nc1sc2c(c1-c1nc3ccccc3s1)CCN(C(C)C)C2 | 80 | · | 43 | – | – | – | 47 | 53
